Experimental data taken from publication PMC3328401 (Journal of Medicinal Chemistry, 2012).

Key:
[1] = tested on: U-87 MG glioblastoma cells; experiment: Clonogenic survival; type: cell-based, human; settings: U-87, after eight weeks in culture
OVCAR-3 cells [2] = experiment: Concentration-dependent uptake; type: cell-based, human; settings: OVCAR-3, 3 h exposure, estimated
LS 174T cells [3] = experiment: Concentration-dependent uptake; type: cell-based, human; settings: 3 h exposure, estimated
[4] = Chemical hydrolysis of cycloSal phosphate triesters in phosphate buffer; type: physicochemical; settings: phosphate buffer 50 mM, pH 7.3, 37°C, ~15% acetonitrile
OVCAR-3 cells [5] = experiment: Uptake kinetics; type: cell-based, human
Method in brief: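 Cells were plated at 2×10⁵/well in 6-well plates in 3 mL growth medium: OVCAR-3 in RPMI-1640 with 20% FBS, LS 174T in EMEM with 10% FBS. After 24 h, radiolabeled compound (~13.6–46.9 kBq/mL) was added at staggered times, up to 360 min, in triplicate. Medium was gamma-counted for radioactive concentration. Cells were washed twice with ice-cold PBS, trypsinized and gamma-counted for cell-associated activity.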

OVCAR-3 cells [6] = experiment: Subcellular distribution of 125I-labeled reagents; type: cell-based, human
Method in brief: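 OVCAR-3 cells were kept in RPMI-1640 with insulin, 2 mM L-glutamine and 20% FBS and expanded as intraperitoneal xenografts in athymic nude mice. Cells in six T150 flasks attached overnight, then were exposed 1 h to ¹²⁵I compound (55.5 kBq/mL). Three flasks were processed immediately and three after 24 h in fresh medium. Cells were trypsinized, counted, fractionated into nuclear/cytoplasmic compartments and gamma-counted.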

U-87 MG cells = experiment: Subcellular distribution and DNA retention of 125I; type: cell-based, human
Method in brief: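 U-87 MG cells (~1×10⁶ per T75, EMEM with 10% FBS) were grown 24 h, then given radiolabeled compound for 1 h. They were processed immediately or after 24 h in fresh nonradioactive medium. Pellets (1,000 rpm, 4°C, 15 min) were fractionated with nuclear/cytoplasmic extraction reagents into cytoplasm, soluble nuclear and DNA fractions, which were gamma-counted. DNA-bound ¹²⁵I was also measured after genomic-tip DNA isolation. Longer exposures of 40–144 h were also run.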

[7] = Lipophilicity, shake-tube method n-octanol/phosphate buffered saline; type: physicochemical; settings: n-octanol / phosphate buffered saline 10 mM, pH 6.8
LS 174T cells [8] = experiment: Uptake kinetics; type: cell-based, human
human BChE = human BChE (Homo sapiens, UniProt P06276); experiment: Gel electrophoresis/autoradiography of radioactive compounds with BChE; type: binding; settings: BChE 0.02 U or increasing activities, 30 min
Method in brief: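 Radioactive compounds with human BChE were run on native and nonreducing SDS-PAGE gels at constant 150 V or 190 V for 1 h. Gels were exposed to autoradiography film at −80°C for 1–48 h, depending on applied radioactivity. Native gels were stained for BChE activity with 1 mM butyrylthiocholine iodide as substrate (Karnovsky–Roots method).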

[9] = intravenously administered; cited from earlier work
[10] = after intratumor injections; cited from earlier work
[11] = 1 h incubation then 24 h in fresh nonradioactive medium

Sequence of human BChE (P06276 29-602): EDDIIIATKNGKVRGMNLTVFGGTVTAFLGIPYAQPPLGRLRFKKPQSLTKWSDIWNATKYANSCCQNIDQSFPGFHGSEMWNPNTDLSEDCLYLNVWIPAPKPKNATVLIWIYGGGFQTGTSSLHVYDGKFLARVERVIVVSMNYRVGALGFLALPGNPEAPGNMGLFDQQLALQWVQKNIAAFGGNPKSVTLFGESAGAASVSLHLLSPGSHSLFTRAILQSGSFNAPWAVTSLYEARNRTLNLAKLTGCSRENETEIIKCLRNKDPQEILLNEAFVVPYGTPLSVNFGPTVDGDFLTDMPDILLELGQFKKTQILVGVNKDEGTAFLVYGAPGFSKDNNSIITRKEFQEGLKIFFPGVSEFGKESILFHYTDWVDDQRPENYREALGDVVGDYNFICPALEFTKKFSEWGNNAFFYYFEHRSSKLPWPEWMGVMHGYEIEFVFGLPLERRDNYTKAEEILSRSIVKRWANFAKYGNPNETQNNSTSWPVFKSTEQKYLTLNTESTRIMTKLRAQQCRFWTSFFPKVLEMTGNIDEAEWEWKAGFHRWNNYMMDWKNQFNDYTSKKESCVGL

## O=c1[nH]c(=O)n([C@H]2C[C@H](O)[C@@H](COP3(=O)OCc4ccccc4O3)O2)cc1[125I] (stereo partly shown) [6b-fast, 5-[^125I]-Iodo-5′-O-cycloSaligenyl-2′-deoxyuridine Monophosphate]
[1]
  colony formation: failed to produce any colonies
OVCAR-3 cells [2]
  Bmax: ~ 7,400 molecules/cell
LS 174T cells [3]
  Bmax: ~ 1,300 molecules/cell
[4]
  k (rate of hydrolysis): 0.00225 min⁻¹

## O=c1[nH]c(=O)n([C@H]2C[C@H](O)[C@@H](COP3(=O)OCc4ccccc4O3)O2)cc1[125I] (stereo partly shown) [6b-slow, 5-[^125I]-Iodo-5′-O-cycloSaligenyl-2′-deoxyuridine Monophosphate]
[1]
  colony formation: failed to produce any colonies
OVCAR-3 cells [5]; OVCAR-3, after 90 min
  uptake ratio of slow to fast diastereomer: ~ 1.7
OVCAR-3 cells [5]; OVCAR-3, up to 90 min
  uptake rate, slow relative to fast diastereomer: 6.5 ×
OVCAR-3 cells [2]
  Bmax: > 50,000 molecules/cell
OVCAR-3 cells [6]; [11]
  ^125I in cytoplasm, 24 hours: 6.0 (0.7) cpm/10^3 cells (std dev)
  ^125I in nucleus, 24 hours: 31.3 (6.0) cpm/10^3 cells (std dev)
OVCAR-3 cells [6]; 1 h incubation, 55.5 kBq/mL
  ^125I in cytoplasm, 1 hour: 14.8 (6.8) cpm/10^3 cells (std dev)
  ^125I in nucleus, 1 hour: 4.9 (2.5) cpm/10^3 cells (std dev)
LS 174T cells [3]
  Bmax: ~ 6,800 molecules/cell
U-87 MG cells; U-87, 40-h incubation, 19.6 kBq/mL, genomic tips method
  125I accumulated in DNA: 1.18 (0.11) mBq ^125I/cell
[4]
  k (rate of hydrolysis): 0.00152 min⁻¹
[7]
  Log P: 0.66 (± 0.03)
LS 174T cells [8]; after 90 min
  uptake ratio of slow to fast diastereomer: ~ 1.7
LS 174T cells [8]; up to 90 min
  uptake rate, slow relative to fast diastereomer: 4.6 ×

## CC(C)(C)c1cc(C(C)(C)C)c2c(c1F)COP(=O)(OC[C@H]1O[C@@H](n3cc([125I])c(=O)[nH]c3=O)C[C@@H]1F)O2 (stereo partly shown) [24b-slow, 5-[^125I]-Iodo-5′-O-[cyclo-3,5-Di-(tert-butyl)-6-fluoroSaligenyl]-3′-fluoro-2′,3′-dideoxyuridine]
U-87 MG cells; U-87 MG, 1 h treatment
  uptake and retention lower in the cytoplasm, nucleus and DNA: ~ 20 ×
U-87 MG cells; U-87 MG, 24 h in fresh medium
  presence in intracellular compartments at 24 h: practically undetectable
Human BChE
  binding to BChE on gel autoradiograph: BChE activity-dependent binding
[4]
  k (rate of hydrolysis): 0.000224 min⁻¹

## O=c1[nH]c(=O)n([C@H]2C[C@H](O)[C@@H](CO)O2)cc1[125I] [^125IUdR, 5-[^125I]Iodo-2′-deoxyuridine]
[9]
  time to destruction in circulation: within a few min
[10]
  injected ^125IUdR associated with one gram of tumor: ~ 0.02%
  tumor uptake, range: 0.001–0.06 % ID/g
